Experimental findings from ChEMBL document CHEMBL5230180, “A cationic amphiphilic peptide chaperone rescues Aβ42 aggregation and cytotoxicity” (RSC Med Chem, 2023) are described below.

Usually IC50 stands for the concentration that inhibits the measured activity by half.

The target in data set [1] is Amyloid-beta precursor protein (Homo sapiens) (UniProt P05067). The data set is described as follows: Inhibition of amyloid beta 42 (unknown origin) aggregation assessed as reduction in fluorescence intensity measured for 48 hrs by ThT fluorescence assay. Summed up: (§1)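 Soluble (pre-aggregation) Aβ42 at 25 μM with 20 μM ThT, incubated with peptide at 0.1–10 equivalents (2.5–250 μM) in 10 mM sodium phosphate, 150 mM NaCl, 1 mM EDTA, pH 7.4; time-dependent ThT fluorescence monitored, normalized to Aβ42 alone.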

For data set [2] the target is unchanged. The data set is described as follows: Inhibition of amyloid beta 42 (unknown origin) aggregation assessed as half time for Abeta42 aggregation at Abeta42:compound concentration ratio of 1:1 by ThT fluorescence assay (reference value: 9.34 +/-0.25 hrs).
Data set [3] shares this target. In words: Inhibition of amyloid beta 42 (unknown origin) aggregation assessed as lag time for Abeta42 aggregation at Abeta42:compound concentration ratio of 1:1 by ThT fluorescence assay (reference value: 6.35 +/-0.32 hrs).
Data set [4] relates to SH-SY5Y. In words: Protection against Abeta42-induced cytotoxicity in human SH-SY5Y cells assessed as increase in cell viability at Abeta42:compound concentration ratio of 1:1 incubated for 24 hrs by MTT assay. The data set is classed as functional, cell-based. Summed up:
(§2)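 SH-SY5Y cells given 10 μM soluble Aβ42 with peptide (1, 2, 3, 5, 10, 30 μM; 1:1 for comparison) at 37 °C up to 24 h; MTT formazan read-out relative to cells without peptide or Aβ42; IC50 from dose–response.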

Data set [5] relates to SH-SY5Y. The data set is described as follows: Cytotoxicity against human SH-SY5Y cells assessed as reduction in cell viability at 30 uM incubated for 24 hrs by MTT assay. Type of data set: toxicity, cell-based. In short, it runs like this: (§3)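 SH-SY5Y neuronal cells exposed to peptide alone (1–30 μM) at 37 °C up to 24 h; viability by MTT conversion to formazan, compared with untreated control cells.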
(Tetrazolium assays rely on reduction of a dye to a coloured formazan, in cell work by metabolically active cells.)

The target in data set [6] is Amyloid-beta precursor protein (Homo sapiens) (UniProt P05067). In words: Inhibition of amyloid beta 42 (unknown origin) aggregation assessed as fluorescence intensity at compound:Abeta42 concentration ratio of 0.5:1 measured for 48 hrs by ThT fluorescence assay. Set-up: scale not given: the % may be the effect or the level left. Summed up:
as §1

The target is the same in data set [7]. The data set is described as follows: Inhibition of amyloid beta 42 (unknown origin) aggregation assessed as fluorescence intensity at compound:Abeta42 concentration ratio of 1:1 measured for 48 hrs by ThT fluorescence assay. The arrangement: scale not given: the % may be the effect or the level left. In short, it runs like this: as §1
Data set [8] shares this target. The data set is described as follows: Inhibition of amyloid beta 42 (unknown origin) aggregation assessed as reduction in fluorescence intensity at Abeta42:compound concentration ratio of 1:3 measured for 48 hrs by ThT fluorescence assay. Summed up: as §1
Data set [9] shares this target. The data set is described as follows: Inhibition of amyloid beta 42 (unknown origin) aggregation assessed as reduction in fluorescence intensity at Abeta42:compound concentration ratio of 1:5 measured for 48 hrs by ThT fluorescence assay. In short, it runs like this:
as §1

Data set [10] has the same target. The data set is described as follows: Inhibition of amyloid beta 42 (unknown origin) aggregation assessed as reduction in fluorescence intensity at Abeta42:compound concentration ratio of 1:10 measured for 48 hrs by ThT fluorescence assay. Summed up: as §1
Data set [11] shares this target. The data set is described as follows: Inhibition of amyloid beta 42 (unknown origin) aggregation assessed as half time for Abeta42 aggregation at Abeta42:compound concentration ratio of 1:0.5 by ThT fluorescence assay (reference value: 9.34 +/-0.25 hrs).
The target is the same in data set [12]. In words: Inhibition of amyloid beta 42 (unknown origin) aggregation assessed as lag time for Abeta42 aggregation at Abeta42:compound concentration ratio of 1:0.5 by ThT fluorescence assay (reference value: 6.35 +/-0.32 hrs).
For data set [13] the target is unchanged. The data set is described as follows: Inhibition of amyloid beta 42 (unknown origin) aggregation assessed as fluorescence intensity at 0.1 equivalents measured for 48 hrs by ThT fluorescence assay. Set-up: scale not given: the % may be the effect or the level left. The settings on record: dose 0.1 equiv. Summed up:
as §1

Data set [14] shares this target. In words: Inhibition of amyloid beta 42 (unknown origin) aggregation assessed as fluorescence intensity at 0.3 equivalents measured for 48 hrs by ThT fluorescence assay. The arrangement: scale not given: the % may be the effect or the level left. The conditions noted are these: dose 0.3 equiv. In short, it runs like this:
as §1

The target is the same in data set [15]. In words: Disruption of aggregated Amyloid beta 42 fibrils (unknown origin) assessed as reduction in fluorescence intensity at compound:Abeta42 concentration ratio of 1:1 treated with compound after 16 hrs of incubation of Abeta42 in solution by ThT fluorescence assay. In short, it runs like this:
(§4)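 Aβ42 (25 μM) preincubated with 20 μM ThT at 37 °C; peptide added at 1:1 after 16 or 24 h, incubation continued and ThT fluorescence followed over time; buffer 10 mM sodium phosphate, 150 mM NaCl, 1 mM EDTA, pH 7.4.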

For data set [16] the target is unchanged. The data set is described as follows: Disruption of aggregated Amyloid beta 42 fibrils (unknown origin) assessed as reduction in fluorescence intensity at compound:Abeta42 concentration ratio of 1:1 treated with compound after 24 hrs of incubation of Abeta42 in solution by ThT fluorescence assay. Summed up:
as §4

For data set [17] the target is unchanged. In words: Inhibition of amyloid beta 42 (unknown origin) aggregation assessed as aggregated particle size at equimolar concentration with Abeta42 incubated for 24 hrs by Dynamic light scattering based analysis (reference value: 800 nm). Summed up: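 Dynamic light scattering of 10 μM Aβ42 with or without peptide after 24 h at 37 °C; frequency distribution of particle diameter.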

For data set [18] the target is unchanged. The data set is described as follows: Inhibition of amyloid beta 42 (unknown origin) aggregation assessed as reduction in fluorescence intensity at equimolar concentration with Abeta42 incubated for 48 hrs by ThT laser scanning confocal microscopy.
For data set [19] the target is unchanged. In words: Inhibition of amyloid beta 42 (unknown origin) aggregation assessed as reduction in Abeta42 fibrillar network at compound:Abeta42 concentration ratio of 1:1 incubated for 48 hrs by HR-TEM analysis. Summed up: (§5)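 10 μM soluble Aβ42 incubated at 37 °C for about 48 h alone or with peptide (1:1; 10 μM); fibril morphology imaged by HR-TEM and AFM.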

Data set [20] has the same target. The data set is described as follows: Inhibition of amyloid beta 42 (unknown origin) aggregation assessed as reduction in Abeta42 fibrillar network at 10 uM incubated for 48 hrs by AFM analysis. In short, it runs like this: as §5
The target is the same in data set [21]. In words: Inhibition of amyloid beta 42 (unknown origin) aggregation assessed as decrease in absorbance at 450 nm at Abeta42:compound concentration ratio of 1:0.5 to 1:10 incubated for up to 24 hrs by ELISA. In short, it runs like this:
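Aβ42 in PBS preincubated 24 h with peptide (0.5–10 equivalents), then captured on oligomer-specific monoclonal antibody-coated wells; detection via biotinylated antibody, streptavidin-HRP and TMB, absorbance 450 nm; peptide-alone wells included.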
On the technique in general: An ELISA detects its analyte on a solid surface through an enzyme-linked reagent.

The target is the same in data set [22]. In words: Inhibition of amyloid beta 42 (unknown origin) aggregation assessed as transformation of random coil structure to helical secondary structure with CD minima at 205 nm and 221 nm at Abeta42:compound concentration ratio of 1:1 incubated for 24 hrs by circular dichroism analysis. In short, it runs like this: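 CD spectra of 50 μM soluble Aβ42 in PBS at 0 h and after 24 h at room temperature, alone or with equimolar (50 μM) peptide; peptide alone also recorded.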
(In general: Circular dichroism is the unequal absorption of left and right circularly polarised light.)

The test system of data set [23] is SH-SY5Y. The data set is described as follows: Cytotoxicity against human SH-SY5Y cells assessed as reduction in cell viability upto 30 uM incubated for 24 hrs by MTT assay. Type of data set: toxicity, cell-based. Summed up: as §3
In data set [24] the test system is SH-SY5Y. In words: Protection against Abeta42-induced cytotoxicity in human SH-SY5Y cells assessed as increase in cell viability incubated for 24 hrs in presence of 10 uM Abeta42 by MTT assay. Type of data set: functional, cell-based. In short, it runs like this:
as §2

Data set [25] can be described thus: Hemolytic activity against red blood cells (unknown origin) upto 250 uM. The settings on record: erythrocyte. The data set is classed as toxicity, cell-based. Summed up:
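Red blood cells treated with a range of peptide concentrations up to 250 μM; haemolysis assessed.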

The target in data set [26] is Amyloid-beta precursor protein (Homo sapiens) (UniProt P05067). The data set is described as follows: Inhibition of 15N-labeled amyloid beta 42 (unknown origin) aggregation assessed as Abeta42 conformational reorganization by measuring changes in positions of Abeta42 cross-peaks at Abeta42:compound concentration ratio of 1:1 by 1H-15N HSQC NMR spectral analysis.

The source made the active and inactive calls. The rule behind the calls is not given here. Bounds are passed on as bounds.

Sequence of Amyloid-beta precursor protein (Homo sapiens) (P05067 whole entry): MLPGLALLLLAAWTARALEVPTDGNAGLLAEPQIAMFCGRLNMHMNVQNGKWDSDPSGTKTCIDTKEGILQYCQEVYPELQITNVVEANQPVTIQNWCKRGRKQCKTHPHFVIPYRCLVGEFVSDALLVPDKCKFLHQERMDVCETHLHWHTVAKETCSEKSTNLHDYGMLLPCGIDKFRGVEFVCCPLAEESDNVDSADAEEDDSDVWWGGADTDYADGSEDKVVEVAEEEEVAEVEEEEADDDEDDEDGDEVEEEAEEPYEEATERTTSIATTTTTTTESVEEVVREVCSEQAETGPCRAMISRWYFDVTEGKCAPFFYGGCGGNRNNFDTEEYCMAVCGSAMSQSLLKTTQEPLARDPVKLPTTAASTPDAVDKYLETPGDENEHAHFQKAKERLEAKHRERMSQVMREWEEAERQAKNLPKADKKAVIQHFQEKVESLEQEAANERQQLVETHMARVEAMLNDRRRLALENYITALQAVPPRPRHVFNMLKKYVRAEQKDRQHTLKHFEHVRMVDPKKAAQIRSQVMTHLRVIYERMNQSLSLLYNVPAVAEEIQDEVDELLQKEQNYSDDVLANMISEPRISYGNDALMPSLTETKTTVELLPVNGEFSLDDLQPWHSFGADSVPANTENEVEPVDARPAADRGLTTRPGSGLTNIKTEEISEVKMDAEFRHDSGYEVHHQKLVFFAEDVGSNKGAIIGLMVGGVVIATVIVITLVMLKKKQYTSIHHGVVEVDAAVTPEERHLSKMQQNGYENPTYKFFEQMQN

Ac-KLAKLAKL-NH2: the inhibition entry in data set [1] was “Dose-Dependent Effect”. Also, the T1/2 in [2] is 8.22 h. Also, the TIME in [3] came out at 2.14 h. Moreover, the result with SH-SY5Y [4] was Active. For the same molecule, in the data set with SH-SY5Y [5], the Activity result is given as “Non-Toxic”.

Turning to Ac-ALAALALALAALAAL-NH2, in [1], the inhibition result is “inactive”.

Turning to Ac-KLAKLAKKLAKL-NH2, the inhibition result in data set [1] was “Dose-Dependent Effect”. The T1/2 in data set [2] was determined as 9.59 h. The TIME in data set [3] was 0.75 h. Moreover, in the data set on SH-SY5Y [4], the result was Active. Moreover, in the data set with SH-SY5Y [5], the Activity entry was “Non-Toxic”.

With `CC(=O)N[C@@H](CCCCN)C(=O)N[C@@H](CC(C)C)C(=O)N[C@@H](C)C(=O)N[C@@H](CCCCN)C(=O)N[C@@H](CC(C)C)C(=O)N[C@@H](C)C(=O)N[C@@H](CCCCN)C(=O)N[C@@H](CCCCN)C(=O)N[C@@H](CC(C)C)C(=O)N[C@@H](C)C(=O)N[C@@H](CCCCN)C(=O)N[C@@H](CC(C)C)C(=O)N[C@@H](C)C(=O)N[C@@H](CCCCN)C(=O)N[C@@H](CC(C)C)C(N)=O`, the Activity in data set [6] is 20%; in [7] it was less than 3%; in [13] it was 40%; in data set [14] it was 30%; in data set [17], 100 nm; in the data set with SH-SY5Y [23] it was “Non-Toxic”. Besides, the Activity result in data set [25] is listed as “Non-Toxic”. The inhibition result in data set [8], in data set [9], in data set [10], in [18], in data set [19] and in [20] was “Active” throughout. Moreover, the inhibition result in data set [21] and in data set [22] was “Active” in each case. The T1/2 in data set [11] was 6.09 h. The TIME in [12] was 1.8 h. Moreover, the result (in data set [15]; in data set [16]; in the data set with SH-SY5Y [4]; in data set [26]) was Active. Besides, in the data set on SH-SY5Y [24], the IC50 came out at 8.73 µM.
